Reference: ChEMBL document CHEMBL4480442, “Phloroglucinols with Immunosuppressive Activities from the Fruits of Eucalyptus globulus” (J Nat Prod, 2019)
Activity calls are given as the source filed them. The calls are words filed in the database; no cut-off is given here.

What was measured:
[1] = […], ratio of CC50 for BALB/c mouse lymph node cells to IC50 for immunosuppressive activity in BALB/c mouse lymph node cells assessed as inhibition of concanavalin A stimulated T-cell proliferation
[2] = Immunosuppressive activity in BALB/c mouse lymph node cells assessed as inhibition of concanavalin A stimulated T-cell proliferation measured after 48 hrs by CCK8 assay; type: functional
[3] = Cytotoxicity against BALB/c mouse lymph node cells assessed as reduction in cell viability measured after 48 hrs by CCK8 assay; type: cell-based
[4] = Immunosuppressive activity in concanavalin A stimulated BALB/c mouse lymph node cells assessed as induction of apoptosis by measuring early apoptotic cells at 10 uM measured after 48 hrs by Annexin-V/propidium iodide staining based flow cytometry (reference value: 0.1%); type: functional
Mus musculus [5] = species: Mus musculus; test: Immunosuppressive activity in BALB/c mouse lymph node cells assessed as inhibition of concanavalin A stimulated T-cell proliferation at 1 to 20 uM measured after 48 hrs by CCK8 assay; type: functional
[6] = Immunosuppressive activity in concanavalin A stimulated BALB/c mouse lymph node cells assessed as induction of apoptosis by measuring early apoptotic cells at 1 uM measured after 48 hrs by Annexin-V/propidium iodide staining based flow cytometry (reference value: 0.1%); type: functional
[7] = target: RAC-alpha serine/threonine-protein kinase (Mus musculus) (UniProt P31750); test: Inhibition of AKT phosphorylation in concanavalin A stimulated BALB/c mouse lymph node cells assessed as IL4 level at 20 uM measured after 48 hrs by ELISA (reference value: 142.4 +/- 12.4 pg/ml)
RAC-alpha serine/threonine-protein kinase (Mus musculus), sequence (P31750 whole entry): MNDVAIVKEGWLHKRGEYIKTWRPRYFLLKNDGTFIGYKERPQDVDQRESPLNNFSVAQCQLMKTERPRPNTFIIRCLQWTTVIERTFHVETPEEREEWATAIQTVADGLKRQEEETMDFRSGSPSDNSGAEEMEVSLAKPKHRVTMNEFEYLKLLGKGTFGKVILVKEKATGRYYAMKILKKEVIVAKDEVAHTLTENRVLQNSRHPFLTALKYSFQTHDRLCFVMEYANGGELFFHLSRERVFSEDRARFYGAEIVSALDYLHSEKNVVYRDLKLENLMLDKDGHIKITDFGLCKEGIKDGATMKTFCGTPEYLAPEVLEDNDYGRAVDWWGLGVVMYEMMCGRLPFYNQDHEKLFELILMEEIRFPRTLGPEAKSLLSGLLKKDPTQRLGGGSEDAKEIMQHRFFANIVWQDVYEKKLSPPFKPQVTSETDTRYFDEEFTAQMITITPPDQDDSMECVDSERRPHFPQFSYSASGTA
How it was run: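 ELISA for IL-4 or IFN-γ in culture medium: BALB/c […] cells, 2 × 10^6 cells/well, stimulated with ConA (5 μg/mL) with compound at 1, 10, 20 μM for 48 h; absorbance at 450 nm; means ± SEM of three independent experiments.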

Mus musculus [8] = species: Mus musculus; test: Immunosuppressive activity in concanavalin A stimulated BALB/c mouse lymph node cells assessed as increase in cytochrome c levels in cytoplasm at 1 to 20 uM measured after 48 hrs by Western blotting analysis; type: functional
How it was run: (§1)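 Mouse […] cells, 2 × 10^6 cells/well, ConA (5 μg/mL) with compound at 1, 10, 20 μM for 48 h; cells washed with PBS, protein extracted and Western blotted; band densities quantified as Bax/Bcl-2 ratio and cytoplasmic/mitochondrial cytochrome c ratio; three independent experiments, means ± SEM.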

[9] = target: RAC-alpha serine/threonine-protein kinase (Mus musculus) (UniProt P31750); test: Inhibition of AKT phosphorylation in concanavalin A stimulated BALB/c mouse lymph node cells at 20 uM measured after 48 hrs by Western blotting analysis
Mus musculus [10] = species: Mus musculus; test: Immunosuppressive activity in concanavalin A stimulated BALB/c mouse lymph node cells assessed as increase in ratio of Bax/Bcl2 level at 1 to 20 uM measured after 48 hrs by Western blotting analysis; type: functional; how it was run: as §1
[11] = Immunosuppressive activity in concanavalin A stimulated BALB/c mouse lymph node cells assessed as induction of apoptosis by measuring necrotic cells at 10 uM measured after 48 hrs by Annexin-V/propidium iodide staining based flow cytometry (reference value: 0%); type: functional
Mus musculus [12] = species: Mus musculus; test: Immunosuppressive activity in concanavalin A stimulated BALB/c mouse lymph node cells assessed as caspase-3 activation at 1 to 20 uM measured after 48 hrs; type: functional
[13] = Immunosuppressive activity in concanavalin A stimulated BALB/c mouse lymph node cells assessed as induction of apoptosis by measuring viable cells at 10 uM measured after 48 hrs by Annexin-V/propidium iodide staining based flow cytometry (reference value: 99.7%); type: functional
[14] = target: RAC-alpha serine/threonine-protein kinase (Mus musculus) (UniProt P31750); test: Inhibition of AKT phosphorylation in concanavalin A stimulated BALB/c mouse lymph node cells assessed as IFNgamma level at 20 uM measured after 48 hrs by ELISA (reference value: 575.9 +/- 8.2 pg/ml)
[15] = Immunosuppressive activity in concanavalin A stimulated BALB/c mouse lymph node cells assessed as induction of apoptosis by measuring late apoptotic cells at 1 uM measured after 48 hrs by Annexin-V/propidium iodide staining based flow cytometry (reference value: 0.2%); type: functional
[16] = Immunosuppressive activity in concanavalin A stimulated BALB/c mouse lymph node cells assessed as induction of apoptosis by measuring viable cells at 20 uM measured after 48 hrs by Annexin-V/propidium iodide staining based flow cytometry (reference value: 99.7%); type: functional
[17] = Immunosuppressive activity in concanavalin A stimulated BALB/c mouse lymph node cells assessed as induction of apoptosis by measuring early apoptotic cells at 20 uM measured after 48 hrs by Annexin-V/propidium iodide staining based flow cytometry (reference value: 0.1%); type: functional
Mus musculus [18] = species: Mus musculus; test: Immunosuppressive activity in concanavalin A stimulated BALB/c mouse lymph node cells assessed as caspase-9 activation at 1 to 20 uM measured after 48 hrs; type: functional
[19] = Immunosuppressive activity in concanavalin A stimulated BALB/c mouse lymph node cells assessed as induction of apoptosis by measuring late apoptotic cells at 20 uM measured after 48 hrs by Annexin-V/propidium iodide staining based flow cytometry (reference value: 0.2%); type: functional
[20] = Immunosuppressive activity in concanavalin A stimulated BALB/c mouse lymph node cells assessed as induction of apoptosis by measuring late apoptotic cells at 10 uM measured after 48 hrs by Annexin-V/propidium iodide staining based flow cytometry (reference value: 0.2%); type: functional
[21] = Immunosuppressive activity in concanavalin A stimulated BALB/c mouse lymph node cells assessed as induction of apoptosis by measuring necrotic cells at 20 uM measured after 48 hrs by Annexin-V/propidium iodide staining based flow cytometry (reference value: 0%); type: functional
[22] = Immunosuppressive activity in concanavalin A stimulated BALB/c mouse lymph node cells assessed as induction of apoptosis by measuring necrotic cells at 1 uM measured after 48 hrs by Annexin-V/propidium iodide staining based flow cytometry (reference value: 0%); type: functional
[23] = Immunosuppressive activity in concanavalin A stimulated BALB/c mouse lymph node cells assessed as induction of apoptosis by measuring viable cells at 1 uM measured after 48 hrs by Annexin-V/propidium iodide staining based flow cytometry (reference value: 99.7%); type: functional
[24] = target: RAC-alpha serine/threonine-protein kinase (Mus musculus) (UniProt P31750); test: Inhibition of AKT phosphorylation in concanavalin A stimulated BALB/c mouse lymph node cells assessed as IFNgamma level at 1 uM measured after 48 hrs by ELISA (reference value: 575.9 +/- 8.2 pg/ml)
[25] = target: RAC-alpha serine/threonine-protein kinase (Mus musculus) (UniProt P31750); test: Inhibition of AKT phosphorylation in concanavalin A stimulated BALB/c mouse lymph node cells assessed as IL4 level at 1 uM measured after 48 hrs by ELISA (reference value: 142.4 +/- 12.4 pg/ml)
[26] = target: RAC-alpha serine/threonine-protein kinase (Mus musculus) (UniProt P31750); test: Inhibition of AKT phosphorylation in concanavalin A stimulated BALB/c mouse lymph node cells assessed as IL4 level at 10 uM measured after 48 hrs by ELISA (reference value: 142.4 +/- 12.4 pg/ml)
Mus musculus [27] = species: Mus musculus; test: Immunosuppressive activity in BALB/c mouse lymph node cells assessed as inhibition of concanavalin A stimulated T-cell proliferation by measuring increase in LDH release at 1 to 20 uM; type: functional

CC(C)CC(=O)c1c(O)c(C=O)c(O)c(C[C@@]2(C)CCC3C2[C@H]2[C@@H](CC[C@@]3(C)O)C2(C)C)c1O (stereo partly drawn)
Ratio CC50/IC50 [1]: 30.5
IC50 [2]: 18.2 µM
CC50 at 48 h [3]: 554 µM

C=C1CC[C@@H]2[C@H](C3C1CC[C@]3(C)C(CC(C)C)c1c(O)c(C=O)c(O)c(C=O)c1O)C2(C)C (stereo partly drawn)
Ratio CC50/IC50 [1]: 8.3
IC50 [2]: 69.6 µM
CC50 at 48 h [3]: 541 µM

CC(C)C[C@@H](c1c(O)c(C=O)c(O)c(C=O)c1O)[C@@]1(C)CC[C@@H]2[C@@H]1[C@H]1[C@@H](CC[C@@]2(C)O)C1(C)C [MACROCARPAL A]
Ratio CC50/IC50 [1]: 29.2
IC50 [2]: 20.4 µM
CC50 at 48 h [3]: 597 µM

CC(C)C[C@@H]1c2c(O)c(C=O)c(O)c(C=O)c2O[C@]2(C)C=C[C@@](O)(C(C)C)CC12 (stereo partly drawn)
Ratio CC50/IC50 [1]: 64.2
IC50 [2]: 10.2 µM
CC50 at 48 h [3]: 656 µM

CC(C)C[C@@H](c1c(O)c(C=O)c(O)c(C=O)c1O)C1CC[C@@H](C)C2=C[C@@H](C(C)(C)O)CC[C@@]21C (stereo partly drawn)
Ratio CC50/IC50 [1]: 14.2
IC50 [2]: 42.4 µM
CC50 at 48 h [3]: 602 µM

CC(C)C[C@H](c1c(O)c(C=O)c(O)c(C=O)c1O)[C@@]1(C)CC[C@@H]2[C@@H]1[C@H]1[C@@H](CC[C@]2(C)O)C1(C)C
Ratio CC50/IC50 [1]: 22.7
IC50 [2]: 26.3 µM
CC50 at 48 h [3]: 597 µM

CO[C@]1(C)CC[C@@H]2[C@H]([C@H]3[C@H]1CC[C@]3(C)[C@@H](CC(C)C)c1c(O)c(C=O)c(O)c(C=O)c1O)C2(C)C
Ratio CC50/IC50 [1]: 8.5
IC50 [2]: 68.4 µM
CC50 at 48 h [3]: 578 µM

CC(C)C[C@H]1c2c(O)c(C=O)c(O)c(C=O)c2O[C@]2(C)C=C[C@@](O)(C(C)C)CC12 (stereo partly drawn)
Activity [4]: 42.7%
Ratio CC50/IC50 [1]: 56.3
Activity (Mus musculus [5]): Active
Activity [6]: 25.1%
Activity [7]: 68.9 pg/mL
Activity (Mus musculus [8]): Active
inhibition [9]: Active
Activity (Mus musculus [10]): Active
Activity [11]: 5.7%
Activity (Mus musculus [12]): Active
Activity [13]: 32.3%
Activity [14]: 52.5 pg/mL
Activity [15]: 18.3%
IC50 [2]: 11.8 µM
Activity [16]: 4.2%
Activity [17]: 63.1%
Activity (Mus musculus [18]): Active
Activity [19]: 31.7%
Activity [20]: 19.3%
Activity [21]: 1%
Activity [22]: 9.1%
Activity [23]: 47.5%
Activity [24]: 347 pg/mL
CC50 at 48 h [3]: 664 µM
Activity [25]: 118 pg/mL
Activity [26]: 99.7 pg/mL
Activity (Mus musculus [27]): Active

CC(C)CC(=O)c1c(O)c(C=O)c(O)c(C[C@H]2CC[C@@](C)(O)C3[C@H]4[C@@H](CC[C@@]32C)C4(C)C)c1O (stereo partly drawn)
Ratio CC50/IC50 [1]: 16.9
IC50 [2]: 35.3 µM
CC50 at 48 h [3]: 598 µM

CO[C@]1(C)CC[C@@H]2[C@H]([C@H]3[C@H]1CC[C@]3(C)[C@H](CC(C)C)c1c(O)c(C=O)c(O)c(C=O)c1O)C2(C)C
Ratio CC50/IC50 [1]: 15.7
IC50 [2]: 35.8 µM
CC50 at 48 h [3]: 562 µM

CC(C)C[C@H](c1c(O)c(C=O)c(O)c(C=O)c1O)[C@@]1(C)CC[C@@H]2[C@@H]1[C@H]1[C@@H](CC[C@@]2(C)O)C1(C)C [MACROCARPAL B]
Ratio CC50/IC50 [1]: 18.4
IC50 [2]: 31.2 µM
CC50 at 48 h [3]: 570 µM

COc1c(C)c(O)c(C)c(O)c1C(=O)CC(C)C
Ratio CC50/IC50 [1]: 5
IC50 [2]: 133 µM
CC50 at 48 h [3]: 670 µM

CC(C)C[C@H]1c2c(O)c(C=O)c(O)c(C=O)c2O[C@]23CC[C@@]1(C)C2[C@H]1[C@@H](CC[C@@H]3C)C1(C)C (stereo partly drawn)
Ratio CC50/IC50 [1]: 8.5
IC50 [2]: 69.3 µM
CC50 at 48 h [3]: 588 µM

C/C1=C/[C@H]2[C@@H](CC[C@]3(C)Oc4c(C=O)c(O)c(C=O)c(O)c4[C@@H](CC(C)C)C3CC1)C2(C)C (stereo partly drawn)
Ratio CC50/IC50 [1]: 4.6
IC50 [2]: 129 µM
CC50 at 48 h [3]: 600 µM

CC(C)CC(=O)c1c(O)c(C=O)c(O)c(C[C@H]2CC[C@H](C)C3=C[C@@H](C(C)(C)O)CC[C@@]32C)c1O
Ratio CC50/IC50 [1]: 30.2
IC50 [2]: 19.1 µM
CC50 at 48 h [3]: 578 µM

CC(C)C[C@H](c1c(O)c(C=O)c(O)c(C=O)c1O)C1CC[C@@H](C)C2=C[C@@H](C(C)(C)O)CC[C@@]21C (stereo partly drawn)
Ratio CC50/IC50 [1]: 10.4
IC50 [2]: 52.3 µM
CC50 at 48 h [3]: 544 µM

CC(C)C[C@@H](c1c(O)c(C=O)c(O)c(C=O)c1O)[C@@]1(C)C=C2C(C)CC[C@H](C(C)(C)O)C2CC1 (stereo partly drawn)
Ratio CC50/IC50 [1]: 14.5
IC50 [2]: 41.2 µM
CC50 at 48 h [3]: 596 µM

CCC(C)C(=O)c1c(O)c(C)c(OC)c(C)c1O (stereo not drawn)
Ratio CC50/IC50 [1]: 8.9
IC50 [2]: 70.2 µM
CC50 at 48 h [3]: 623 µM
